# In ChEMBL document CHEMBL5724801, “EUbOPEN Chemogenomics Library - Multiplex” (2024):
# Where “and” joins values, the source holds several entries; their conditions need not be identical. Equal values may be shown once.
# Tests used:
# [1] = system: HEK-293T; experiment: Multiplex assay against HEK293T; assay type: toxicity, cell-based; conditions: human
# Summary of the method: (§1)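 Live cells carried four stains from seeding: Hoechst33342, BioTracker Green Microtubule Cytoskeleton Dye, MitoTracker Red and Annexin V Alexa Fluor 680. They were imaged on a CQ1 microscope at 37°C and 5% CO2 after compound addition. Using CellPathfinder machine-learning gating, cells were split into Hoechst high-intensity objects or normal cells, normal cells into healthy, pyknosed or fragmented nuclei, and pyknosed cells into mitotic or apoptotic; tubulin, mitochondrial-mass and membrane-permeability phenotypes are per cents of healthy-nucleus cells.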
# [2] = system: U2OS; experiment: Multiplex assay against U2OS; assay type: toxicity, cell-based; conditions: human; summary of the method: as §1
# [3] = 24 h, 10 µM, compound concentration 10 uM
# [4] = 48 h, 1 µM, compound concentration 1 uM
# [5] = 48 h, 10 µM, compound concentration 10 uM
# [6] = 12 h, 1 µM, compound concentration 1 uM
# [7] = 12 h, 10 µM, compound concentration 10 uM
# [8] = 24 h, 1 µM, compound concentration 1 uM
structure (smiles),measurement,setting,value
COc1ccc(CC(=O)NC(N/C(=N/C#N)Nc2cccc3ncccc23)C(C)(C)C)cc1OC (stereo unspecified),Population Apoptotic (%),[1]; [3],21.15% and 27.45%
same,Population Fragmented Nuclei (%),[1]; [3],2.03% and 2.01%
same,Population Healthy Nuclei (%),[1]; [3],74.55% and 29.53%
same,Population Hoechst High Intensity Objects (%),[1]; [3],0.22% and 0%
same,Population Membrane Permeable-Phenotype (%),[1]; [3],0.91% and 2.27%
same,Population Mitochondria Different-Phenotype (%),[1]; [3],18.73% and 22.73%
same,Population Mitotic Cells (%),[1]; [3],78.85% and 72.55%
same,Population Normal (%),[1]; [3],99.78% and 100%
same,Population Pyknosed Nuclei (%),[1]; [3],23.42% and 68.46%
same,Population Tubulin-Different-Phenotype (%),[1]; [3],20.54% and 18.18%
same,Total Cell Count,[1]; [3],445 and 149
same,Population Apoptotic (%),[1]; [4],8.22% and 21.13%
same,Population Fragmented Nuclei (%),[1]; [4],2.43% and 3.09%
same,Population Healthy Nuclei (%),[1]; [4],87.12% and 60.31%
same,Population Hoechst High Intensity Objects (%),[1]; [4],0.07% and 0%
same,Population Membrane Permeable-Phenotype (%),[1]; [4],5.75% and 0%
same,Population Mitochondria Different-Phenotype (%),[1]; [4],13.8% and 32.48%
same,Population Mitotic Cells (%),[1]; [4],91.78% and 78.87%
same,Population Normal (%),[1]; [4],99.93% and 100%
same,Population Fragmented Nuclei (%),[1]; [5],2.78% and 2.07%
same,Population Healthy Nuclei (%),[1]; [5],86.6% and 61.14%
same,Population Hoechst High Intensity Objects (%),[1]; [5],0.1% and 0%
same,Population Membrane Permeable-Phenotype (%),[1]; [5],4.76% and 3.39%
same,Population Mitochondria Different-Phenotype (%),[1]; [5],22.86% and 38.98%
same,Population Mitotic Cells (%),[1]; [5],93.2% and 77.46%
same,Population Normal (%),[1]; [5],99.9% and 100%
same,Population Apoptotic (%),[2]; [6],40.91% and 47.06%
same,Population Fragmented Nuclei (%),[2]; [6],2.4% and 0.62%
same,Population Healthy Nuclei (%),[2]; [6],91.73% and 88.89%
same,Population Hoechst High Intensity Objects (%),[2]; [6],0%
same,Population Membrane Permeable-Phenotype (%),[2]; [6],1.16% and 5.56%
same,Population Mitochondria Different-Phenotype (%),[2]; [6],0.87% and 4.86%
same,Population Mitotic Cells (%),[2]; [6],59.09% and 52.94%
same,Population Normal (%),[2]; [6],100%
same,Population Pyknosed Nuclei (%),[2]; [6],5.87% and 10.49%
same,Population Tubulin-Different-Phenotype (%),[2]; [6],0.87% and 0.69%
same,Total Cell Count,[2]; [6],375 and 162
same,Population Apoptotic (%),[2]; [7],51.35% and 40%
same,Population Fragmented Nuclei (%),[2]; [7],1.67% and 2.27%
same,Population Healthy Nuclei (%),[2]; [7],88.02% and 82.58%
same,Population Hoechst High Intensity Objects (%),[2]; [7],0%
same,Population Membrane Permeable-Phenotype (%),[2]; [7],1.27% and 3.67%
same,Population Mitochondria Different-Phenotype (%),[2]; [7],0.63% and 8.26%
same,Population Mitotic Cells (%),[2]; [7],48.65% and 60%
same,Population Normal (%),[2]; [7],100%
same,Population Pyknosed Nuclei (%),[2]; [7],10.31% and 15.15%
same,Population Tubulin-Different-Phenotype (%),[2]; [7],1.58% and 0.92%
same,Total Cell Count,[2]; [7],359 and 132
same,Population Apoptotic (%),[2]; [8],33.33% and 61.54%
same,Population Fragmented Nuclei (%),[2]; [8],1.96% and 2.31%
same,Population Healthy Nuclei (%),[2]; [8],85.66% and 85.65%
same,Population Hoechst High Intensity Objects (%),[2]; [8],0%
same,Population Membrane Permeable-Phenotype (%),[2]; [8],1.15% and 3.78%
same,Population Mitochondria Different-Phenotype (%),[2]; [8],0.46% and 6.49%
same,Population Mitotic Cells (%),[2]; [8],66.67% and 38.46%
same,Population Normal (%),[2]; [8],100%
same,Population Pyknosed Nuclei (%),[2]; [8],12.38% and 12.04%
same,Population Tubulin-Different-Phenotype (%),[2]; [8],0.92% and 0%
same,Total Cell Count,[2]; [8],509 and 216
same,Population Apoptotic (%),[2]; [3],35.56% and 50%
same,Population Fragmented Nuclei (%),[2]; [3],1.44% and 1.79%
same,Population Healthy Nuclei (%),[2]; [3],89.32% and 87.5%
same,Population Hoechst High Intensity Objects (%),[2]; [3],0%
same,Population Membrane Permeable-Phenotype (%),[2]; [3],1.61% and 2.04%
same,Population Mitochondria Different-Phenotype (%),[2]; [3],0.46% and 4.08%
same,Population Mitotic Cells (%),[2]; [3],64.44% and 50%
same,Population Normal (%),[2]; [3],100%
same,Population Pyknosed Nuclei (%),[2]; [3],9.24% and 10.71%
same,Population Tubulin-Different-Phenotype (%),[2]; [3],2.07% and 0.68%
same,Total Cell Count,[2]; [3],487 and 168
same,Population Apoptotic (%),[2]; [4],60.47% and 47.73%
same,Population Fragmented Nuclei (%),[2]; [4],1.92% and 2.62%
same,Population Healthy Nuclei (%),[2]; [4],88.91% and 85.86%
same,Population Hoechst High Intensity Objects (%),[2]; [4],0%
same,Population Membrane Permeable-Phenotype (%),[2]; [4],0.36% and 2.13%
same,Population Mitochondria Different-Phenotype (%),[2]; [4],0.36% and 2.74%
same,Population Mitotic Cells (%),[2]; [4],39.53% and 52.27%
same,Population Normal (%),[2]; [4],100%
same,Population Pyknosed Nuclei (%),[2]; [4],9.17% and 11.52%
same,Population Tubulin-Different-Phenotype (%),[2]; [4],0.96% and 0.61%
same,Total Cell Count,[2]; [4],938 and 382
same,Population Apoptotic (%),[2]; [5],53.62% and 57.5%
same,Population Fragmented Nuclei (%),[2]; [5],3.32% and 2.81%
same,Population Healthy Nuclei (%),[2]; [5],89.53% and 83.16%
same,Population Hoechst High Intensity Objects (%),[2]; [5],0%
same,Population Membrane Permeable-Phenotype (%),[2]; [5],0.93% and 3.38%
same,Population Mitochondria Different-Phenotype (%),[2]; [5],0.35% and 2.53%
same,Population Mitotic Cells (%),[2]; [5],46.38% and 42.5%
same,Population Normal (%),[2]; [5],100%
same,Population Pyknosed Nuclei (%),[2]; [5],7.15% and 14.04%
same,Population Tubulin-Different-Phenotype (%),[2]; [5],1.62% and 0.84%
